According to the RNAGym collection of RNA variant scans (doi:10.1038/nmeth.2970):

B1: NELF-E aptamer (parent)
chain: CCCAACGACUGCCGAGCGAGAUUACGCUUGAGCGCCCCACUGAGGAUGCCCACGGGCGAUUGGGGCACGG

Variants of: B1
Test: HiTS-RAP
Conditions: with NELF-E (Drosophila)
Procedure, shortened: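 Aptamer DNA templates carrying a T7 promoter and ter site were sequenced on an Illumina GAIIx flowcell, then transcribed in situ by T7 RNA polymerase and halted by GST-Tus (30 minutes, 37°C). Clusters were imaged after 30-minute room-temperature equilibration with NELF-E-mOrange at 0.064 to 1000 nM in HEPES binding buffer, and only the first binding curve was used. Intensities were normalised to sequencing intensity and averaged per sequence. Kd came from weighted Hill fits, keeping fits with variance below 1,000,000.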

In order of falling Kd:
1. CCCAACGACUGCCGAGCGAGAUUACGCUUGAGCGCCCCACAGAGGAUGCCCACGGGCGAUUAGGGCACGG  102 nM
2. CCCAACGACUGCCGAGCGAGAUUACGCUUGAGCGCCCCACUGCGGAUGCCCACGGGCGAUUGGGGCACGG  76 nM
3. CCCAGCGACUGCCGAGCGAGAUUACGCUUGAGCGCCCCAUUGAGGAUGCCCACGGGCGAUUGGGGCACGG  60.2 nM
4. CCCAACGACUGCCGAGCGAGAUUACGCUUGAGCGCCCCACUAAGGAUGCCCACGGGCGAUUGGGGCACGG  49.4 nM
5. CCCAACGACGGCCGAGCGAGAUUACGCUUGAGCGCCCCACUGAAGAUGCCCACGGGCGAUUGGGGCACGG  45.2 nM
6. CCCAACGGCUGCCGAGCGAGAUUACGCUUGAGCGCCCCACUAAGGAUGCCCACGGGCGAUUGGGGCACGG  44.1 nM
7. CCCAACGACUGCCGAGCGAGAUUACGCUUGAGCGCCCCUCUGAGGAUGCCCACAGGCGAUUGGGGCACGG  39.3 nM
8. CCCAACGACUGCCGAGCGAGAGUACGCUUGAGCGCCCCACUGAGGAUGUCCACGGGCGAUUGGGGCACGG  24.7 nM
9. CCCAACGACUGCCGAGCGAGAUUGCGCUUGAGCGCCCCACUGAAGAUGCCCACGGGCGAUUGGGGCACGG  18.5 nM
10. CCCAACGACUUCCGAGCGAGAUUACGCUUGAGCGCCCCACUGAGGAUGCCCUCGGGCGAUUGGGGCACGG  16.5 nM
11. CCCAACGACUGCCGAGCGAGAUUACGCUUGGGCGCCCCACUGGGGAUGCCCACGGGCGAUUGGGGCACGG  11.3 nM
12. CCCAACGACUGCCGAGCGAGAGUACGCUUGAGCGCCCCACUGAGGAUGCCCACGGGCGAAUGGGGCACGG  9.43 nM
13. CCCAACGACUGCCGAUCGAGAUUACGCUUGAGCGCCCCGCUGAGGAUGCCCACGGGCGAUUGGGGCACGG  8.49 nM
14. CCCAUCGCCUGCCGAGCGAGAUUACGCUUGAGCGCCCCACUGAGGAUGCCCACGGGCGAUUGGGGCACGG  8.3 nM
15. CCCAACGACUGCCGAGCGAGAGUACGCUUGAGCGCCCCACUGAGUAUGCCCACGGGCGAUUGGGGCACGG  7.63 nM
16. CCCAACGGCUGCCGAGCGAGAUUACGCUUGAGCGCCCCACUGAGGAUGCCCACGGGCGAUUGGAGCACGG  7.44 nM
17. CCCAACGACUGCCGAGCGAGAUGACGCUUGAGCGCCCCACUGAGGAUGCCCACGAGCGAUUGGGGCACGG  7.34 nM
18. CCCAAGGACUGCCGAGCGAGAUUACGCUUGAGCGCCCCACUGAGGAUGCCCACGGGCGAUUUGGGCACGG  7.26 nM
19. CCCGACGACUGCCGAGCGAGAUUACGCUUGGGCGCCCCACUGAGGAUGCCCACGGGCGAUUGGGGCACGG  7.17 nM
20. CCCAACUACUGGCGAGCGAGAUUACGCUUGAGCGCCCCACUGAGGAUGCCCACGGGCGAUUGGGGCACGG  6.89 nM
21. CCCAACGUCUGCCUAGCGAGAUUACGCUUGAGCGCCCCACUGAGGAUGCCCACGGGCGAUUGGGGCACGG  6.76 nM
22. CCCAACGACUGCCGUGCGAGAGUACGCUUGAGCGCCCCACUGAGGAUGCCCACGGGCGAUUGGGGCACGG  6.74 nM
23. CCCACCGACUGCGGAGCGAGAUUACGCUUGAGCGCCCCACUGAGGAUGCCCACGGGCGAUUGGGGCACGG  6.73 nM
24. CCCAACGACUGCCGAGCGAGAUGACGCUUGGGCGCCCCACUGAGGAUGCCCACGGGCGAUUGGGGCACGG  6.72 nM
25. CCCAACGACUUCCGAGCGAGAUUACGCUUGAGCGCCCCACUGAGGAUGCCUACGGGCGAUUGGGGCACGG  6.67 nM
26. CCCAACGACUGCCGAGCGAGAGUACGCUUGAGCGGCCCACUGAGGAUGCCCACGGGCGAUUGGGGCACGG  6.38 nM
27. CCCAACGACUGCCGAUCGAGAUUACGCUGGAGCGCCCCACUGAGGAUGCCCACGGGCGAUUGGGGCACGG  6.38 nM
28. CCCAACGACUGCCGAGCGAGAUUACGCUUGAGCGCUCCACUGAGGAUGCCCACGGGCGAUUGGGGCACGG  6.29 nM
29. CCCAACGACUGCCGAGCGAGAUUACGCGUGAGCGCCCCACUGAGGAUGCCCACGGGCGAUUGGGGCACGG  6.24 nM
30. CCCAACGACUGCCGAGCGAGAUUACGCUUCAGCGCCCCACUGAGGAUGCCCACGGGCGAUUGGGGCACGG  6.15 nM
31. CCCAGCGACUGCCGAGCUAGAUUACGCUUGAGCGCCCCACUGAGGAUGCCCACGGGCGAUUGGGGCACGG  6.11 nM
32. CCCAACGACAGCCGAGCGAGAUUACGCUUGUGCGCCCCACUGAGGAUGCCCACGGGCGAUUGGGGCACGG  5.78 nM
33. CCCAACGACUGCCGAGCGAGAUGACGCUUGAGCGCCCCACUGAGGAUGCGCACGGGCGAUUGGGGCACGG  5.73 nM
34. CCCAGCGACUGCGGAGCGAGAUUACGCUUGAGCGCCCCACUGAGGAUGCCCACGGGCGAUUGGGGCACGG  5.6 nM
35. CCCAAGGACUGCCGAGCGAGAUUACGCUUGAGUGCCCCACUGAGGAUGCCCACGGGCGAUUGGGGCACGG  5.41 nM
36. CCCGACGACUGCCGAGCGAGAUUACGCUUGAGAGCCCCACUGAGGAUGCCCACGGGCGAUUGGGGCACGG  5.4 nM
37. CCCAACGACUGCCGAGCGAGAUUACGCUUGAGCGCCCCACUGAGGAUGCCCACGGGCGAUGUGGGCACGG  5.22 nM
38. CCCAACGACUGCCGAGCGAGAUUACGCUUGAGCGCCCCACUGAGGAUGCCCAGGGGCGAUUGGGGCACGG  5.16 nM
39. CCCAACGACCGCCGAGCGAGAUUACGCUUGAGCGCCCCACUGAGGAUGCCCACGGGCGAUUGGGGCACGG  4.6 nM
